# The list is not random: actives were taken first. Their share in the collection is about 2.2%.
# IMP-1 inhibitor = blocks Pseudomonas aeruginosa IMP-1 metallo-beta-lactamase; inhibition, % at 5.6 µM; AID 1556; purified IMP-1, nitrocefin hydrolysis, epi-absorbance fluorescence; 290,000 tested, 0.45% active;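 active = inhibition above the mean plus 3 SD of all compounds in the same screening run, cut at about 4.5% in these data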;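 also: 0% = IMP-1 with DMSO and 100% = DMSO wells lacking enzyme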
#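 System: Purified IMP-1 | Read-out basis: Percent enzyme inhibition | Controls: IMP-1 with DMSO as 0%, enzyme-free DMSO as 100% | Replicates: One well per compound | Doses: 5.6 µM nominal single concentration | Detection: Epi-absorbance fluorescence, 480 nm excitation, 530 nm emission | Incubation: 25 °C, 15 min preincubation, 25 min reaction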
# VIM-2 inhibitor = blocks Pseudomonas aeruginosa VIM-2 metallo-beta-lactamase | 290,000 tested, 0.89% active | purified VIM-2, nitrocefin hydrolysis, epi-absorbance fluorescence | inhibition, % at 5.6 µM;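 active = inhibition above the mean of all tested compounds plus 3 SD, cutoff set per screening run, cut at about 7.5% in these data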;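 also: red hydrolysis product quenches plate fluorescence so inhibitors raise well fluorescence; 0% = enzyme with DMSO and 100% = DMSO without enzyme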
# PABP1 MLLE inh = inhibitors of microRNA-mediated deadenylation, human PABP1 MLLE binding | P11940 | GST-MLLE / FITC-PAM2 fluorescence polarization | inhibition, % at 20 µM | 360,000 tested, 0.36% active | AID 588489; in the data active = inhibition above about 35%, passing the limit was not always enough;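 also: plate controls were DMSO wells with GST-MLLE for no effect and wells lacking GST-MLLE protein for full effect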
# eIF4H inh = inhibitors of RNA binding by human eIF4H; inhibition, % at 35 µM; 290,000 tested, 0.94% active; Q15056; eIF4H fluorescence polarization binding assay;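 also: calls also rest on retests at 20 µM and on dose response follow-up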
# PABP FP inh = blocks human PABP binding to poly(A) RNA; fluorescence polarization; calls only at 35 µM; 290,000 tested, 1% active;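 also: calls also rest on retests at 20 µM and on dose response follow-up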
# Starred values were filed as active, the others as inactive; i = inactive; u = inconclusive; x = not tested or not shown; + = active, no number. Unless noted, no rule for the calls is given here.
SMILES,IMP-1 inhibitor,VIM-2 inhibitor,PABP1 MLLE inh,eIF4H inh,PABP FP inh
CCOC(=O)c1c(C)[nH]c(C(=O)COC(=O)CCC2CCCC2)c1C,-0.9,-3.2,14.1,-11.4,i
O=C(Nc1nc(=O)c2ccccc2s1)c1ccccc1,-2.4,11.0*,29.3,-11.7,i
COc1ccc(CCNC(=O)CCNC(=O)N2CC(=O)Nc3ccccc32)cc1OC,-2.3,-1.7,14.3,1.4,i
CCC(CC)C(=O)NCc1ccc2c(c1)cc(C)n2C,-0.3,-2.1,21.5,1.9,i
CCn1c2ccccc2c2nnc(SCc3ccc(C(=O)OC)o3)nc21,-4.1,7.0,41.3*,-3.4,i
O=C(Nc1ccc(F)cc1F)c1noc2c1CCC2,-0.2,-0.1,13.5,85.0*,+
Fc1ccc(NC(=S)Nc2ccc(Br)cc2)cc1,-2.9,-3.8,40.2*,1.1,i
COc1cc(C#Cc2ccc3cc(C(C)(C)O)oc(=O)c3c2)cc(OC)c1,x,x,0.1,x,x
C#CCOCCOCCOCCNc1nc(N2CCN(C(=O)[C@H](CCC(=O)O)n3cc(C(N)CC(C)C)nn3)CC2)nc(N2CCN(C(=O)[C@H](Cc3ccc(O)cc3)n3cc(C(N)CC(C)C)nn3)CC2)n1 (stereo partly drawn),-2.8,-1.5,11.4,2.4,i
Cc1cc(NCc2ccccn2)n2c(nc3ccccc32)c1C#N,-1.5,11.7*,4.0,0.3,i
O=C(N/C(=C/c1ccco1)C(=O)N1CCCCCC1)c1cccs1,1.1,-2.9,-7.3,62.0,+
COc1cccc(N(CC(=O)NCCSCc2ccco2)S(=O)(=O)c2ccccc2)c1,5.0*,1.4,23.8,5.0,i
COc1ccc(OCC(=O)Nc2c3c(nn2C(C)(C)C)CS(=O)(=O)C3)cc1,-2.2,-0.9,2.5,-4.5,i
O=C(CC1SC(=O)N(c2ccccc2)C1=O)Nc1cccc2ccccc12 (stereo not drawn),4.8*,-0.3,19.0,-1.6,i
COc1ccc(CC(=O)N/N=C/c2ccc(-c3cccc(C(=O)O)c3)o2)cc1OC,-3.9,-4.7,13.4,81.4*,+
CCNc1ccc(Br)cc(C(=O)/C=C/c2ccc(Cl)cc2)c1=O,4.5*,1.0,-83.1,34.0,i
COc1ccc(CC(=O)N/N=C/c2ccc(-c3ccc(F)cc3)o2)cc1OC,-3.7,-3.0,-4.8,0.0,i
CCC(=O)NC(=S)Nc1c(C)cc(Br)cc1C,-1.6,0.2,43.6*,-5.7,i
CC(C)(C)C1CC=C2C(C#N)=C(N)C(C#N)(C#N)C(c3cccs3)C2C1 (stereo not drawn),2.2,-1.5,x,93.1*,+
O=C(N/N=C/c1ccc(O)c(O)c1O)/C(=C/c1ccc([N+](=O)[O-])cc1)NC(=O)c1ccccc1,-4.8,-3.3,37.0,104.9*,+
Oc1ccccc1N1CCN(c2ncnc3scc(-c4ccccc4)c23)CC1,0.8,-1.9,-7.1,-7.3,i
O=c1[nH]ncc(NCc2ccc(Cl)cc2)c1Cl,-2.1,-2.3,-9.9,0.5,+
Cc1ccc(S(=O)(=O)N2CCOCC2)cc1C(=O)NCc1ccccc1CN1CCCC1,x,x,12.3,x,x
COc1cc2c(C(=O)N(C)c3ccc(F)cc3)cn(C)c(=O)c2cc1OC,-4.3,-3.0,1.6,5.0,i
CCOc1ccc(C(=O)NC(C)(C)CC)cc1,0.0,0.3,0.1,-3.8,+
SMILES,IMP-1 inhibitor,VIM-2 inhibitor,PABP1 MLLE inh,eIF4H inh,PABP FP inh
O=C(Nc1cc(Cl)ccc1Cl)c1noc2c1CCCC2,x,x,7.1,-7.3,i
Cc1ccc(-n2[nH]c(C)c(/C=N/Nc3ccc([N+](=O)[O-])cc3[N+](=O)[O-])c2=O)cc1,-4.7,-4.0,-42.8,-6.4,i
COC(=O)C1C2C=CC3(CN(C(C)c4ccc(OC)cc4)C(=O)C13)O2 (stereo not drawn),-0.7,-3.3,-2.3,+,+
O=C(CN1C(=O)C(c2ccccc2)Oc2cccnc21)NCc1ccccc1F (stereo not drawn),53.6*,-0.3,-3.3,3.4,i
COc1ccc(CNC(=O)CNC(=O)N2CC(=O)Nc3ccccc32)cc1,-2.5,-0.7,-3.9,-8.3,i
O=C(NNC(=O)c1cc(Br)c(Br)s1)c1ccncc1,x,x,4.3,x,x
CC(C)(C)c1ccc(S(=O)(=O)N2CCN(CC(O)CN3CCOCC3)CC2)cc1 (stereo not drawn),x,x,4.7,x,x
COC(=O)c1ccc(/C=C(\C#N)c2nc3ccccc3s2)cc1,0.7,-1.2,-11.6,u,+
O=c1cc(-c2ccc([N+](=O)[O-])cc2)nc2cc(-c3ccc(F)cc3)[nH]n12,-2.8,-3.7,8.4,63.0,+
N#C/C(=C\c1ccc(OCc2ccc(F)cc2)cc1)C(=O)Nc1cccc(C(=O)O)c1,-1.8,-3.4,6.2,33.2,i
CCOC(=O)c1cnc2ccc(OCC)cc2c1NCc1cccnc1,-2.6,2.0,-3.3,-3.8,i
Cc1cc(C)c2c(n1)sc1c(N3CCN(CCO)CC3)ncnc12,2.0,11.8*,-4.2,-6.7,i
COC(=O)c1c(-c2ccc(F)cc2)csc1NC(=O)c1ccco1,-1.8,-0.7,-8.4,-9.9,i
O=C1NC(=Nc2ccc3ccccc3c2)S/C1=C/c1ccco1,-1.2,-2.3,-77.6,79.8*,i
CC(Cc1ccccc1)NC(=S)CN1CCCC1=S (stereo not drawn),-4.4,-2.5,24.0,53.0*,i
CCC(C)NCCOCCOc1ccc(Cl)cc1Br (stereo not drawn),1.3,0.2,10.9,24.9,i
CCN(CC)C(=O)CSc1nnc(SCc2ccc(Cl)cc2)s1,-0.2,-1.3,-11.1,-16.0,i
Oc1sc(C=Nc2ccc(F)cc2)c2ccccc12,12.7*,5.7,-30.7,88.6,i
COc1ccc(NS(=O)(=O)c2ccc(Cl)s2)cn1,0.1,-1.1,58.3*,u,u
O=c1[nH]c2ccccc2nc1-c1cccs1,-0.8,0.6,-10.3,2.7,i
COC(=O)CCC(=O)Nc1ccc(S(=O)(=O)Nc2nc(C)cc(C)n2)cc1,4.8*,-0.3,12.3,-1.4,i
COc1ccccc1NC(=O)C1=C(C)NC(SCC(=O)c2ccc(C)cc2)=C(C#N)C1c1ccco1 (stereo not drawn),4.5*,-2.8,x,-1.8,i
O=C(/C=C/c1ccc([N+](=O)[O-])cc1)/C=C/c1ccco1,-0.2,-2.2,-21.3,60.8*,+
Cc1ccccc1NC(=S)NCc1ccc2c(c1)cc(C)n2C,42.9*,-4.8,-28.6,23.6,i
Nc1ncnc2c1nc(SCCO)n2Cc1ccccc1,-2.5,-2.6,-4.7,3.8,i
Nc1nc2ccccc2n1C(=O)c1cccs1,-3.8,-5.5,9.5,-6.6,i
CCOC1=C2CN(S(=O)(=O)c3ccc(C)cc3)[C@H](c3cccc(Cl)c3)C[C@H]2[C@H]2C(=O)N(c3ccccc3)C(=O)[C@H]2C1,x,x,-6.8,x,x
CC(C)n1nc(C(=O)Oc2cccc(Cl)c2Cl)c2ccccc2c1=O,-1.8,-1.5,-7.3,3.7*,+
c1ccc(CNc2ccccn2)cc1,-2.4,-3.0,1.9,-4.9,i
CNC(=O)C1CC(=O)N(CCc2ccccc2)C(=Nc2ccc(OC)cc2)S1 (stereo not drawn),-1.0,0.9,-24.8,6.8,u

# Compound activity: PubChem BioAssay, several laboratories
